Measured values: publication PMC7870562 (Bioorganic chemistry, 2020)

Columns and labels:
A375 cells [1] = assay: MTT cytotoxicity / cell viability assay, A375; type: cell-based, human; details: for IC50: Homo sapiens, A-375, 48 h; for selectivity index: IC50 melanocytes / IC50 A375
Outline: (§1)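 Cells in 5–10% FBS/DMEM were seeded at 5×10³ per well, refed at 24 h and grown to 70% confluence. They were treated for 48 h at 37°C, 5% CO2 with two-fold serial dilutions of test compound in DMSO (≤0.1%), […], in 8–10 repeats. After MTT, absorbance was read at 562 nm. Viability was expressed relative to DMSO controls and IC50 derived by nonlinear regression. Data are mean ± SD of ≥5 independent experiments in octuplicates.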

SK-Mel-28 cells = assay: MTT cytotoxicity / cell viability assay, SK-Mel-28; type: cell-based, human; details: for IC50: Homo sapiens, SK-MEL-28, 48 h; for selectivity index: IC50 melanocytes / IC50 SK-Mel-28
Outline: as §1

Melanocyte = assay: MTT cytotoxicity / cell viability assay, normal melanocytes; type: cell-based; details: Homo sapiens, 48 h
Outline: as §1

A431 cells [2] = assay: MTT cytotoxicity / cell viability assay, A431; type: cell-based, human; details: for IC50: Homo sapiens, A-431, 48 h; for selectivity index: IC50 HaCaT / IC50 A431
Outline: as §1

UWBCC1 cells = assay: MTT cytotoxicity / cell viability assay, UWBCC1; type: cell-based, human; details: for IC50: Homo sapiens, 48 h; for selectivity index: IC50 HaCaT / IC50 UWBCC1
Outline: as §1

HaCaT = assay: MTT cytotoxicity / cell viability assay, HaCaT keratinocytes; type: cell-based; details: Homo sapiens, 48 h
Outline: as §1

c-Kit = c-Kit (Homo sapiens, UniProt P10721); assay: In vitro kinase activity assay; type: biochemical
Sequence of c-Kit (P10721 26-976): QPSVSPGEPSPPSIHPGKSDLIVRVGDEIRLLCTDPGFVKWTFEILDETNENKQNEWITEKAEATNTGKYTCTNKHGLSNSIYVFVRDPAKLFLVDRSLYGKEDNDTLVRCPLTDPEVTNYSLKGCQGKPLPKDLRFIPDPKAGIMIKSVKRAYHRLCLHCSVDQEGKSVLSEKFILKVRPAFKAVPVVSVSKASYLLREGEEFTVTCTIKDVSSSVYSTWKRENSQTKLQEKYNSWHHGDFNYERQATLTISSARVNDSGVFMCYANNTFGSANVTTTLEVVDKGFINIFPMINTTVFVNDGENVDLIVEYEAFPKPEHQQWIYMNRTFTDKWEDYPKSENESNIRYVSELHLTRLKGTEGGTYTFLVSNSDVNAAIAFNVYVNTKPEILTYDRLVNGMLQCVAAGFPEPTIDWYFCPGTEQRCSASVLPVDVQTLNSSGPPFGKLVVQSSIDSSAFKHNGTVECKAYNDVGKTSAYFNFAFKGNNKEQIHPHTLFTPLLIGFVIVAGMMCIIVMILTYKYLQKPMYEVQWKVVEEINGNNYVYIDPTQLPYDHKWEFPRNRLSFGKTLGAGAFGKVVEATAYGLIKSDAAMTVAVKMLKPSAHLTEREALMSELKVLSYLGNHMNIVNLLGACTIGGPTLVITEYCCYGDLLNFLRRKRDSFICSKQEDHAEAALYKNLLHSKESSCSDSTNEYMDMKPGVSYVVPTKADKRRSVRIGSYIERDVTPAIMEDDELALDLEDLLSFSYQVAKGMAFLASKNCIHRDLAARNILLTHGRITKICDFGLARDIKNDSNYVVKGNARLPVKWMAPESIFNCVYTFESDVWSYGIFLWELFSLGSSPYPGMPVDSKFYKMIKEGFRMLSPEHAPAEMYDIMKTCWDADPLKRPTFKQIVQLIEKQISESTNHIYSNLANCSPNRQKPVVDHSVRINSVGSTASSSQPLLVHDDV
Outline: (§2)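 Kinase profiling was run at Reaction Biology. IC50 values came from 10-dose mode, three-fold serial dilutions starting at 100 μM. Reference inhibitors were co-assayed at 1 and 10 μM.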

CDK2/Cyclin A = CDK2/Cyclin A (Homo sapiens, UniProt P24941); assay: In vitro kinase activity assay; type: biochemical; details: 10-dose, three-fold serial dilution from 100 μM
Outline: as §2

CDK2/Cyclin E = CDK2/Cyclin E (Homo sapiens, UniProt P24941); assay: In vitro kinase activity assay; type: biochemical; details: 10-dose, three-fold serial dilution from 100 μM
Outline: as §2

mTOR/FRAP1 = mTOR/FRAP1 (Homo sapiens, UniProt P42345); assay: In vitro kinase activity assay; type: biochemical; details: for IC50: mTOR/FRAP1 IC50, 10-dose, three-fold serial dilution from 100 μM
Outline: as §2

A375 cells [3] = assay: DAPI staining of apoptotic nuclei, A375; type: cell-based, human
Outline: (§3)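 Equal numbers of cells were seeded in T-25 flasks and exposed to test compound at different concentrations for 36 h. Cells were PBS-washed, stained with DAPI in PBS and imaged by fluorescence microscopy at 10x and 1.6×10x. Apoptotic nuclei were scored by morphology and expressed as percentage of cells.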

A431 cells [4] = assay: DAPI staining of apoptotic nuclei, A431; type: cell-based, human
Outline: as §3

A375 and A431 cells [5] = assay: Scratch wound healing assay; type: cell-based, human; details: A375 and A431, ½IC50, IC50, 2×IC50, 48 h; for inhibition of wound closure: vs untreated controls
Outline: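 Confluent A375 or A431 monolayers in complete DMEM received two parallel scratches made with a 200-μL pipette tip, then were washed. Wells were treated at ½IC50, IC50 or 2×IC50 for 48 h. Wound area was measured by image analysis as a percentage of the initial cell-free area versus 0 h and 48 h controls. Data are mean ± SD of three independent experiments; one-way ANOVA with Dunn's test.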

A375 and A431 cells [6] = assay: Colony formation assay; type: cell-based, human; details: A375 and A431, ½IC50, IC50, 2×IC50, concentration-dependent
Outline: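 DMSO ≤0.1% v/v was the vehicle control. Cells were trypsinized and ~1000 reseeded per 10-cm2 plate, then grown 10–14 days drug-free at 37°C, 5% CO2, with medium renewed every 2–3 days. Colonies were stained with 0.5% Gentian violet in ~64% methanol/4% paraformaldehyde. Results are percent of control, mean ± SD of three independent experiments.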

A375 and A431 cells [7] = assay: Western blot analysis of apoptosis, cell cycle and c-Kit markers; type: cell-based, human; details: A375 and A431, IC50 and 2×IC50, 48 h
Outline: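 Cells were plated at 3×10⁵ overnight and treated at 0, IC50 or 2×IC50 (<0.1% DMSO) for 48 h. Lysates were made in ice-cold RIPA with protease/phosphatase inhibitors and PMSF (15 min), then run on SDS-PAGE. Blots were probed with primary antibodies at 1:250–1:1000 and HRP secondary at 1:2000. Bands were normalized to β-actin, GAPDH or Rab11 and given as % expression; three independent experiments, one-way ANOVA with Dunn's test.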

[8] = A375, treated 36 hours at ½IC50
[9] = A431, treated 36 hours at ½IC50

Compound | IC50 (A375 cells [1]) [µM] | selectivity index (A375 cells [1]) | IC50 (SK-Mel-28 cells) [µM] | selectivity index (SK-Mel-28 cells) | IC50 (Melanocyte) [µM] | IC50 (A431 cells [2]) [µM] | selectivity index (A431 cells [2]) | IC50 (UWBCC1 cells) [µM] | selectivity index (UWBCC1 cells) | IC50 (HaCaT) [µM] | IC50 (c-Kit) [µM] | IC50 (CDK2/Cyclin A) [µM] | IC50 (CDK2/Cyclin E) [µM] | IC50 (mTOR/FRAP1) [µM] | DAPI (+) apoptotic cells (A375 cells [3]; A375, treated 36 hours at IC50) [%] | DAPI (+) apoptotic cells (A375 cells [3]; [8]) [%] | DAPI (+) apoptotic cells (A431 cells [4]; A431, treated 36 hours at IC50) [%] | DAPI (+) apoptotic cells (A431 cells [4]; [9]) [%] | inhibition of wound closure (A375 and A431 cells [5]) | other results
COc1cccc(-c2oc3cc(C)ccc3c(=O)c2O)c1 [F9, 3-Hydroxy-2-(3-methoxyphenyl)-7-methyl-4H-chromen-4-one] | 12 ± 0.9 | 2.2 | 17 ± 1 | 1.5 | 26 ± 1.6 | 9.2 ± 0.7 | 2.9 | 9.4 ± 0.3 | 2.9 | 27 ± 0.3 | 0.12 | 2.95 | 1.78 | 1.42 | 18.2 | 7.5 | 19.1 | 7.93 | 28–72% | –
Cc1cc([N+](=O)[O-])c2oc(-c3ccc(Br)cc3)c(O)c(=O)c2c1 [F20, 2-(4-Bromophenyl)-3-hydroxy-6-methyl-8-nitro-4H-chromen-4-one] | 6.3 ± 1 | 5.6 | 17 ± 3 | 2.1 | 35 ± 0.23 | 0.2 ± 0.1 | ~170 | 0.12 ± 0.11 | – | 34 ± 0.6 | 0.09 | 4.77 | > 100 | – | 20.4 | 8.2 | 27.7 | 14.6 | – | inhibition of mTOR kinase activity (in words) (mTOR/FRAP1): did not substantively inhibit; scratched wound area closure (in words) (A375 and A431 cells [5]; dose-dependent): significantly decreased; percentage of colonies (in words) (A375 and A431 cells [6]): significantly reduced; expression level of pro-apoptotic protein Bax (A375 and A431 cells [7]): significantly increased; level of anti-apoptotic protein Bcl-2 (A375 and A431 cells [7]): decreased; protein expression levels of cyclin A2, cyclin E2 and CDK2 (A375 and A431 cells [7]): significantly suppress; protein expression levels of phosphorylated c-Kit (A375 and A431 cells [7]): significantly suppressed; protein expression levels of cleaved caspases −3, −7, −8 and PARP (A375 and A431 cells [7]; vs untreated controls): elevated
O=c1c(O)c(-c2cccc(Cl)c2)oc2ccc(F)cc12 [F17, 2-(3-Chlorophenyl)-6-fluoro-3-hydroxy-4H-chromen-4-one] | 13 ± 1 | 2.5 | 25 ± 3.4 | – | 32 ± 0.72 | 10 ± 2.6 | 3.8 | 8.1 ± 1.2 | 4.7 | 38 ± 0.8 | 1.74 | 4.57 | 5.7 | 11.5 | 17.7 | 6.9 | 18.4 | 8.81 | 28–72% | –
